We go through 19 molecules from ChEMBL document CHEMBL4411315, “Discovery of Novel Dual Histone Deacetylase and Mammalian Target of Rapamycin Target Inhibitors as a Promising Strategy for Cancer Therapy” (J Med Chem, 2019).

The IC50 is the concentration that inhibits the measured activity by half. What is called inhibition is the drop in the measured response relative to a control, in per cent.

SMILES strings stand for the structures.

Assay [1] has as its system Raji. Description: Antiproliferative activity against human Raji cells after 72 hrs by MTT assay. Format: functional, cell-based. In outline:
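Log-phase cells were plated at 10000-15000 per well and exposed to serial concentrations after 24 h for 72 h. Read-out was MTT for 1-3 h, then 20% SDS overnight and absorbance at 570 nm. IC50 was calculated from growth versus untreated control, as mean ± SEM of at least three independent experiments.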
(Tetrazolium dyes change colour on reduction, which living cells bring about.)

The test system of assay [2] is OCI-AML2. Nature of the assay: Antiproliferative activity against human OCI-AML2 cells after 72 hrs by MTT assay. The note with it: OCI-AML2, 72 h. Format: functional, cell-based.
In assay [3] the test system is MV4-11. Description: Antiproliferative activity against human MV4-11 cells after 72 hrs by MTT assay. As to conditions: MV4-11, 72 h. The class given is functional, cell-based.
Assay [4] has as its system MM1.S. Nature of the assay: Antiproliferative activity against human MM1S cells after 72 hrs by MTT assay. Format: functional, cell-based.
Assay [5] relates to OCI-AML-3. Description: Antiproliferative activity against human OCI-AML3 cells after 72 hrs by MTT assay. Format: functional, cell-based. The note with it: OCI-AML-3, 72 h.
The subject of assay [6] is HCT-116. Nature of the assay: Antiproliferative activity against human HCT116 cells after 72 hrs by MTT assay. As to conditions: HCT-116, 72 h. Format: functional, cell-based.
Assay [7] has as its system Ramos. Description: Antiproliferative activity against human Ramos cells at 5 uM after 72 hrs by MTT assay relative to control. The class given is functional. Summed up:
(§1)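 HCT116 cells were grown in DMEM and Ramos cells in RPMI 1640, each with 10% FBS and penicillin/streptomycin, at 37 °C in 5% CO2. Log-phase cells were seeded at 10000-15000 per well and dosed after 24 h at 5 or 0.5 μM for 72 h. MTT was added for 1-3 h, followed by 20% SDS overnight, and A570 was read. Percent inhibition is relative to untreated control, as the mean of at least two experiments.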

Assay [8] concerns the target T1, Serine/threonine-protein kinase mTOR (Homo sapiens, UniProt P42345). Nature of the assay: Inhibition of recombinant N-terminal FLAG-tagged human mTOR (1362 to end residues) at 500 nM using ULight-4E-BP1 (Thr37/46) peptide as substrate after 1 hr by fluorescence assay relative to control.
For assay [9], the target named is T2, PI3-kinase p110-alpha/p85-alpha (Homo sapiens) (UniProt P27986+P42336). Description: Inhibition of recombinant human full length N-terminal His-tagged/untagged p110alpha/p85alpha expressed in baculovirus expression system at 500 nM using PIP2 as substrate after 1 hr by Kinase-Glo reagent-based assay relative to control. (Kinase-Glo measures the ATP left after a reaction by luminescence.)

For assay [10], the system named is HCT-116. Nature of the assay: Antiproliferative activity against human HCT116 cells at 5 uM after 72 hrs by MTT assay relative to control. Format: functional. As to conditions: HCT-116, 72 h. In outline: as §1
In assay [11] the test system is HCT-116. Nature of the assay: Antiproliferative activity against human HCT116 cells at 0.5 uM after 72 hrs by MTT assay relative to control. The note with it: HCT-116, 72 h. Format: functional. Summed up: as §1
The subject of assay [12] is Ramos. Description: Antiproliferative activity against human Ramos cells at 0.5 uM after 72 hrs by MTT assay relative to control. Format: functional. In outline: as §1
Assay [13] has as its target T2, PI3-kinase p110-alpha/p85-alpha (Homo sapiens). Description: Inhibition of recombinant human full length N-terminal His-tagged/untagged p110alpha/p85alpha expressed in baculovirus expression system at 100 nM using PIP2 as substrate after 1 hr by Kinase-Glo reagent-based assay relative to control. In outline:
(§2)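 PI3Kα (p110α/p85α) incubated with PIP2 substrate and ATP in kinase buffer for 1 h at room temperature. Kinase-Glo reagent was then added for 15 min before luminescence read-out. Inhibition rate at 100 or 1000 nM is the mean of at least two experiments.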

Assay [14] has as its target T1, Serine/threonine-protein kinase mTOR. Description: Inhibition of recombinant N-terminal FLAG-tagged human mTOR (1362 to end residues) using ULight-4E-BP1 (Thr37/46) peptide as substrate after 1 hr by fluorescence assay. In outline:
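mTOR enzyme, ATP, compound and ULight-4E-BP1 (Thr37/46) peptide in kinase buffer were incubated 1 h at room temperature. EDTA quench plus Eu-anti-phospho-4E-BP1 antibody was added and equilibrated 1 h. TR-FRET was read at excitation 320 or 340 nm and emission 665 nm. Curves were fitted, and values are means of at least two experiments.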

Assay [15] concerns the target T2, PI3-kinase p110-alpha/p85-alpha (Homo sapiens). Nature of the assay: Inhibition of recombinant human full length N-terminal His-tagged/untagged p110alpha/p85alpha expressed in baculovirus expression system at 1000 nM using PIP2 as substrate after 1 hr by Kinase-Glo reagent-based assay relative to control. Summed up: as §2
Assay [16] deals with MCF7. Nature of the assay: Antiproliferative activity against human MCF7 cells after 72 hrs by MTT assay. Format: functional, cell-based. The note with it: MCF7, 72 h.

As to `CCCCNC(=O)Nc1ccc(-c2nc(N3CCOCC3)c3cnn(CCCCCCC(=O)NO)c3n2)cc1`, the IC50 in [1] came out at 19.1 nM; in [2], 9.71 nM; in [3], 18.3 nM; in assay [4], 15.3 nM; in assay [5], 8.79 nM; in assay [6], 33.9 nM.

Consider `O=C(CCCCCCCn1ncc2c(N3CCOCC3)nc(N3CCOCC3)nc21)NO`, for which the inhibition at 5 µM is 99.1% in assay [7] and 71.8% in assay [10]. Further, the inhibition was 4.4% in assay [8] and -1.2% in [9]. Further, the inhibition at 0.5 µM was 13.8% in assay [11] and 26.9% in [12].

As to `CN1CCN(c2nc(N3CCOCC3)c3cnn(CCCCCCC(=O)NO)c3n2)CC1`, the inhibition at 5 µM in assay [7] is 99.5%; in assay [10] it was 80.3%. Also, the inhibition in assay [8] is -0.4%; in [9] it was -6.2%. The inhibition at 0.5 µM stood at 59.9% in assay [11] and 90.1% in [12].

In the case of `O=C(/C=C/c1ccc(Cn2ncc3c(N4CCOCC4)nc(N4CCOCC4)nc32)cc1)NO`, the inhibition at 5 µM in [7] is 98.2%; in assay [10], 59.5%. The inhibition in [8] is -5.4%; in [9], -3%. For the same molecule, the inhibition at 0.5 µM in assay [11] was 12%; in [12], 16.8%.

Consider `O=C(CCCCCCn1ncc2c(N3CCOCC3)nc(-c3ccc(NC(=O)N4CCSCC4)cc3)nc21)NO`, for which the 50% inhibitory concentration (IC50) in assay [1] was 148 nM; in [2], 16.9 nM; in assay [3], 13.9 nM; in assay [4], 39.2 nM; in assay [5], 15 nM; in [6], 68 nM.

Regarding `O=C(CCn1ncc2c(N3CCOCC3)nc(N3CCOCC3)nc21)NO`, the inhibition at 5 µM in assay [7] is 15.7%; in assay [10], 22.4%. The inhibition in [8] was -5%; in assay [9], 11%. Besides, the inhibition at 0.5 µM in assay [11] is 6.3%; in assay [12], 8.5%.

As for `O=C(Cn1ncc2c(N3CCOCC3)nc(N3CCOCC3)nc21)NO`, the figures for the inhibition at 5 µM in [7] and in [10] were 12.4% and 18.1%, respectively. Moreover, in [9], the inhibition turned out to be 5.9%. The figures for the inhibition at 0.5 µM in [11] and in assay [12] were 3.5% and 1.1%, respectively.

`CN1CCN(c2nc(N3CCOCC3)c3cnn(CCCCCC(=O)NO)c3n2)CC1`: the inhibition at 5 µM in assay [7] amounted to 99.5%; in [10], 56.9%. For the same molecule, the inhibition is -1.7% in assay [8] and 1.5% in [9]. In addition, the results for the inhibition at 0.5 µM in assay [11] and in assay [12] were 10.2% and 91.2%, respectively.

Turning to `O=C(CCCCCCn1ncc2c(N3CCOCC3)nc(-c3ccc(NC(=O)N4CCNCC4)cc3)nc21)NO`, the half-inhibitory concentration (IC50) in [1] was found to be 127 nM; in [2] it was 32.8 nM; in assay [3] it was 26.5 nM; in [4] it was 126 nM; in [5], 40.1 nM; in assay [6] it was 111 nM.

Regarding `O=C(CCCCCn1ncc2c(N3CCOCC3)nc(N3CCOCC3)nc21)NO`, the inhibition at 5 µM in assay [7] turned out to be 94.6%; in assay [10], 92.1%. Moreover, the inhibition in assay [8] was -4.2%; in assay [9], 1%. The values for the inhibition at 0.5 µM in assay [11] and in assay [12] were 62.4% and 69.2%, respectively.

Consider `O=C(CCCCCCn1ncc2c(N3CCOCC3)nc(-c3ccc(NC(=O)N4CCOCC4)cc3)nc21)NO`, for which the half-maximal inhibitory concentration (IC50) in assay [1] was determined as 14.6 nM; in assay [2], 29 nM; in [3], 12.6 nM; in [4], 27.8 nM; in assay [5], 30.1 nM; in assay [6], 100 nM.

In the case of `O=C(CCCn1ncc2c(N3CCOCC3)nc(N3CCOCC3)nc21)NO`, the results for the inhibition at 5 µM in assay [7] and in assay [10] were 39.6% and 30.1%, respectively. In addition, the inhibition in assay [8] amounted to 21%; in assay [9], 17%. Also, the results for the inhibition at 0.5 µM in assay [11] and in assay [12] were 15.7% and 20.5%, respectively.

Consider `CCN1CCN(C(=O)Nc2ccc(-c3nc(N4CCOCC4)c4cnn(CCCCCCC(=O)NO)c4n3)cc2)CC1`, for which the 50% inhibitory concentration (IC50) in assay [1] was found to be 34.8 nM; in assay [2] it was 3.97 nM; in assay [3], 5.86 nM; in assay [4], 52.1 nM; in assay [5], 8.01 nM; in assay [6], 42.9 nM. For the same molecule, the half-maximal inhibitory concentration (IC50) in assay [14] is 3.1 nM. Besides, the results for the inhibition in [13] and in [15] were 69.3% and 83.4%, respectively.

`O=C(CCCCCCn1ncc2c(N3CCOCC3)nc(-c3cc[nH]c3)nc21)NO`: the IC50 in assay [1] amounted to 15.3 nM; in assay [4] it was 52.3 nM; in [6], 107 nM; in assay [16], 180 nM. Also, the inhibition was 85% in assay [8] and -3.8% in [9].

In the case of `CN1CCN(C(=O)Nc2ccc(-c3nc(N4CCOCC4)c4cnn(CCCCCCC(=O)NO)c4n3)cc2)CC1`, the IC50 in [1] was 70.4 nM; in [2] it was 8.55 nM; in [3], 7.01 nM; in [4], 62.2 nM; in [5], 35.3 nM; in [6], 83.5 nM. The IC50 in assay [14] is 3.4 nM. The inhibition in assay [13] turned out to be 52.7%; in assay [15], 98.1%.

`O=C(CCCCCCn1ncc2c(N3CCOCC3)nc(N3CCOCC3)nc21)NO`: the IC50 in [1] is 159 nM; in assay [4] it was 192 nM; in assay [6] it was 89.9 nM; in assay [16], 372 nM. Moreover, the values for the inhibition at 5 µM in assay [7] and in assay [10] were 97.4% and 95.2%, respectively. The inhibition in [8] turned out to be 2.2%; in assay [9], 4.5%. For the same molecule, the inhibition at 0.5 µM in assay [11] came out at 92.9%; in assay [12], 91%.

With `O=C(CCCCCCn1ncc2c(N3CCOCC3)nc(-c3ccsc3)nc21)NO`, the IC50 in assay [1] amounted to 14.6 nM; in assay [4], 35.6 nM; in [6] it was 72.8 nM; in assay [16] it was 202 nM. The inhibition in assay [8] turned out to be 55%; in assay [9], 9.7%.

Take `O=C(CCCCn1ncc2c(N3CCOCC3)nc(N3CCOCC3)nc21)NO`: the results for the inhibition at 5 µM in assay [7] and in assay [10] were 60.2% and 55.8%, respectively. Further, the inhibition in assay [8] was -5.4%; in [9], 15%. For the same molecule, the inhibition at 0.5 µM in [11] came to 22.6%; in assay [12], 33.3%.

In the case of `CCNC(=O)Nc1ccc(-c2nc(N3CCOCC3)c3cnn(CCCCCCC(=O)NO)c3n2)cc1`, the concentration for half-maximal inhibition (IC50) in assay [1] turned out to be 19.7 nM; in assay [2] it was 18.4 nM; in assay [3], 10.4 nM; in assay [4] it was 11.8 nM; in assay [5], 16.3 nM; in [6], 61.9 nM.
